Assay type in all cases: cell-based
For test [1], the target named is T1, Protein cereblon/von Hippel-Lindau disease tumor suppressor (Homo sapiens, UniProt P40337+Q96SW2). Nature of the test: Protac activity at VHL/CRBN in human HeLa cells assessed as induction of VHL degradation at 1 uM after 4 hrs by Western blot analysis. A digest of the protocol:
(§1)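 HeLa cells (5 × 10⁵, DMEM + 10% FBS, 37 °C, 5% CO₂, ≤30 passages) seeded overnight, then treated 4 h with compound at single or graded concentrations (0.1% v/v DMSO final). RIPA lysates equalised by Bradford; SDS-PAGE and anti-CRBN/anti-VHL immunoblots; bands normalised to β-tubulin and expressed as % of mean DMSO vehicle. DC₅₀ from fit of band intensity versus log[concentration].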

Test [2] concerns the target T1, Protein cereblon/von Hippel-Lindau disease tumor suppressor. Nature of the test: Protac activity at VHL/CRBN in HEK293 cells assessed as pVHL19 protein abundance at 1 uM after 24 hrs by Western blot analysis relative to DMSO. The method, boiled down:
(§2)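 HEK293 cells (DMEM, 10% FBS, penicillin/streptomycin, L-glutamine; 37 °C, 5% CO2; ≤30 passages) seeded at 1 × 10⁶ per well overnight, then treated with compound at 0.1% v/v final DMSO. Cells were lysed in RIPA with protease inhibitors and benzonase, then clarified. Equal Bradford-quantified protein was immunoblotted for CRBN/VHL. Bands were normalised to β-tubulin and expressed as % of mean 0.1% DMSO vehicle.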
Background: In western blotting, separated proteins are transferred to a membrane and probed.

Test [3] has the same target. Nature of the test: Protac activity at VHL/CRBN in human HeLa cells assessed as CRBN protein abundance after 4 hrs by Western blot analysis relative to DMSO. A digest of the protocol: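 HeLa cells (DMEM, 10% FBS, penicillin/streptomycin, L-glutamine; 37 °C, 5% CO2) seeded at 5 × 10⁵ per well overnight, then treated in 0.1% v/v final DMSO. Cells were lysed in RIPA with protease inhibitors and benzonase, and equal protein was run on SDS-PAGE/nitrocellulose blots probed with anti-CRBN. Bands were normalised to β-tubulin and expressed relative to mean 0.1% DMSO vehicle.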

Test [4] shares this target. Nature of the test: Protac activity at VHL/CRBN in human HeLa cells assessed as CRBN protein abundance at 1 uM after 4 hrs by Western blot analysis relative to DMSO. A digest of the protocol:
(§3)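 HeLa cells seeded overnight, then exposed to 1 µM compound (0.1% v/v DMSO final) over a time course. Cells were DPBS-washed and RIPA-lysed with protease inhibitors and benzonase; equal protein was loaded. Immunoblots for CRBN and VHL isoforms were quantified against β-tubulin and reported relative to the averaged 0.1% DMSO vehicle.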

Test [5] shares this target. The test can be described thus: Protac activity at VHL/CRBN in HEK293 cells assessed as CRBN protein abundance at 1 uM after 24 hrs by Western blot analysis relative to DMSO. The method, boiled down:
as §2

The target is the same in test [6]. Nature of the test: Protac activity at VHL/CRBN in human HeLa cells assessed as CRBN protein abundance at 10 nM after 4 hrs by Western blot analysis relative to DMSO. A digest of the protocol: as §1
For test [7] the target is unchanged. Nature of the test: Protac activity at VHL/CRBN in human HeLa cells assessed as pVHL30 protein abundance at 1 uM after 24 hrs by Western blot analysis relative to DMSO. A digest of the protocol:
as §3

The target is the same in test [8]. Nature of the test: Protac activity at VHL/CRBN in human HeLa cells assessed as pVHL30 protein abundance after 4 hrs by Western blot analysis relative to DMSO. A digest of the protocol: as §1
For test [9] the target is unchanged. Nature of the test: Protac activity at VHL/CRBN in human HeLa cells assessed as CRBN protein abundance at 1 uM after 24 hrs by Western blot analysis relative to DMSO. A digest of the protocol:
as §3

Test [10] has the same target. Nature of the test: Protac activity at VHL/CRBN in HEK293 cells assessed as pVHL19 protein abundance after 4 hrs by Western blot analysis relative to DMSO. A digest of the protocol:
as §2

For test [11] the target is unchanged. Nature of the test: Protac activity at VHL/CRBN in HEK293 cells assessed as CRBN protein abundance after 4 hrs by Western blot analysis relative to DMSO. The method, boiled down: as §2
For test [12] the target is unchanged. Nature of the test: Protac activity at VHL/CRBN in HEK293 cells assessed as pVHL19 protein abundance at 1 uM after 4 hrs by Western blot analysis relative to DMSO. A digest of the protocol: as §2
The target is the same in test [13]. The test can be described thus: Protac activity at VHL/CRBN in human HeLa cells assessed as pVHL19 protein abundance at 10 nM after 4 hrs by Western blot analysis relative to DMSO. The method, boiled down: as §1
Test [14] has the same target. Nature of the test: Protac activity at VHL/CRBN in human HeLa cells assessed as pVHL19 protein abundance at 1 uM after 24 hrs by Western blot analysis relative to DMSO. A digest of the protocol: as §3
Test [15] shares this target. Nature of the test: Protac activity at VHL/CRBN in human HeLa cells assessed as pVHL19 protein abundance at 1 uM after 4 hrs by Western blot analysis relative to DMSO. A digest of the protocol:
as §3

Test [16] shares this target. The test can be described thus: Protac activity at VHL/CRBN in human HeLa cells assessed as pVHL30 protein abundance at 1 uM after 4 hrs by Western blot analysis relative to DMSO. A digest of the protocol:
as §3

The target is the same in test [17]. The test can be described thus: Protac activity at VHL/CRBN in HEK293 cells assessed as pVHL30 protein abundance after 4 hrs by Western blot analysis relative to DMSO. A digest of the protocol: as §2
Test [18] has the same target. The test can be described thus: Protac activity at VHL/CRBN in human HeLa cells assessed as pVHL30 protein abundance at 10 nM after 4 hrs by Western blot analysis relative to DMSO. The method, boiled down: as §1
Test [19] has the same target. Nature of the test: Protac activity at VHL/CRBN in HEK293 cells assessed as CRBN protein abundance at 1 uM after 4 hrs by Western blot analysis relative to DMSO. A digest of the protocol:
as §2

Test [20] shares this target. Nature of the test: Protac activity at VHL/CRBN in HEK293 cells assessed as pVHL30 protein abundance at 1 uM after 24 hrs by Western blot analysis relative to DMSO. The method, boiled down:
as §2

The target is the same in test [21]. Nature of the test: Protac activity at VHL/CRBN in HEK293 cells assessed as pVHL30 protein abundance at 1 uM after 4 hrs by Western blot analysis relative to DMSO. The method, boiled down: as §2
The target is the same in test [22]. The test can be described thus: Protac activity at VHL/CRBN in human HeLa cells assessed as pVHL19 protein abundance after 4 hrs by Western blot analysis relative to DMSO. A digest of the protocol:
as §1

Activity calls are given as the source filed them. No cut-off for these calls is given here.

T1 sequence (P40337 whole entry, looked up): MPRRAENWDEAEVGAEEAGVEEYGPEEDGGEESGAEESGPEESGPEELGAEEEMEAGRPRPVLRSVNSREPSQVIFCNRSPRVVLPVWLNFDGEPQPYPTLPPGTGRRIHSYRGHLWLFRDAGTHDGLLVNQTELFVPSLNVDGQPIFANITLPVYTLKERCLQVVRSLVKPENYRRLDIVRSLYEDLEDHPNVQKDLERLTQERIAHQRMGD
T1 sequence (Q96SW2 whole entry, looked up): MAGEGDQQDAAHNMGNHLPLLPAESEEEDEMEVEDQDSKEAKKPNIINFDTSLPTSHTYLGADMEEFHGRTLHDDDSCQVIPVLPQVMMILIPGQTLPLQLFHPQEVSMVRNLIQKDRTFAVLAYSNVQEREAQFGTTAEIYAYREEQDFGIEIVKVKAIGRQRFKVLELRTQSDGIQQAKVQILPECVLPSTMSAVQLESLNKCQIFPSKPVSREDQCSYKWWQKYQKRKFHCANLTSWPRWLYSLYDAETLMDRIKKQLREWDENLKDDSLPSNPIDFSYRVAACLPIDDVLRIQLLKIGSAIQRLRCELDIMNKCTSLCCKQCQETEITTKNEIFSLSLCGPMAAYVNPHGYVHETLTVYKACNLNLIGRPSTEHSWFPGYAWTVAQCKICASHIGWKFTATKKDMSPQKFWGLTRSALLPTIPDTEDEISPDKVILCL

Regarding `Cc1ncsc1-c1ccc(CNC(=O)[C@@H]2C[C@@H](O)CN2C(=O)[C@@H](NC(=O)COCCOCCOCCOCCOCCOCC(=O)N[C@H](C(=O)N2C[C@H](O)C[C@H]2C(=O)NCc2ccc(-c3scnc3C)cc2)C(C)(C)C)C(C)C)cc1`, the outcome in test [1] was inactive. In addition, the Activity in test [2] is 99%; in test [3], 99%; in test [4], 103%; in test [5], 109%; in test [6], 87%; in [7], 11%. In addition, the Activity worked out at 0% in [8]; 118% in [9]; 95% in [10]; 100% in test [11]; 95% in [12]; 97% in test [13]. The Activity in test [14] amounted to 122%; in test [15], 97%; in test [16] it was 1%; in test [17], 6%; in test [18], 0%; in test [19] it was 102%. Also, the Activity in [20] turned out to be 3%; in test [21], 1%; in [22], 100%.
`O=C1CCC(N2C(=O)c3cccc(NCCOCCOCCNc4cccc5c4C(=O)N(C4CCC(=O)NC4=O)C5=O)c3C2=O)C(=O)N1` (centres undefined): in test [1], the result was inactive. The Activity amounted to 99% in test [2]; 40% in test [3]; 34% in test [4]; 25% in [5]; 38% in [6]; 102% in [7]. Also, the Activity in test [8] is 109%; in test [9] it was 29%; in test [10] it was 94%; in test [11] it was 52%; in [12], 97%; in [13], 95%. In addition, the Activity in test [14] turned out to be 107%; in test [15] it was 100%; in test [16] it was 87%; in test [17], 95%; in test [18] it was 95%; in test [19], 37%. For the same compound, the Activity in test [20] worked out at 96%; in test [21], 99%; in test [22], 104%.

These data come from ChEMBL document CHEMBL4665633, “Cereblon versus VHL: Hijacking E3 ligases against each other using PROTACs” (Bioorg Med Chem, 2019).
